According to ChEMBL document CHEMBL4689842, “EUbOPEN Chemogenomics Library wave 1” (2021):

System: HEK-293T
Assay: Multiplex assay against HEK293T;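 as to Population Tubulin-Different-Phenotype (%): share of the cells with healthy nuclei that show this phenotype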
Assay type: toxicity, cell-based
Conditions: human
Outline: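 Compound was added to live cells that had been stained at seeding with Hoechst33342, BioTracker Green Microtubule Cytoskeleton Dye, MitoTracker Red and Annexin V Alexa Fluor 680, and imaging followed on a CQ1 microscope at 37°C and 5% CO2. CellPathfinder machine-learning gating divided cells into Hoechst high-intensity objects or normal cells, normal cells into healthy, pyknosed or fragmented nuclei, and pyknosed cells into mitotic or apoptotic. Tubulin, mitochondrial-mass and membrane-permeability phenotypes are per cents of healthy-nucleus cells.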

[1] = 12 h, 1 µM, compound concentration 1 uM, replicate 1
[2] = 12 h, 1 µM, compound concentration 1 uM, replicate 2
[3] = 12 h, 10 µM, compound concentration 10 uM, replicate 1
[4] = 12 h, 10 µM, compound concentration 10 uM, replicate 2
[5] = 24 h, 1 µM, compound concentration 1 uM, replicate 1
[6] = 24 h, 1 µM, compound concentration 1 uM, replicate 2
[7] = 24 h, 10 µM, compound concentration 10 uM, replicate 1
[8] = 24 h, 10 µM, compound concentration 10 uM, replicate 2
[9] = 48 h, 1 µM, compound concentration 1 uM, replicate 1
[10] = 48 h, 1 µM, compound concentration 1 uM, replicate 2
[11] = 48 h, 10 µM, compound concentration 10 uM, replicate 1
[12] = 48 h, 10 µM, compound concentration 10 uM, replicate 2

CC(C)(O)CNc1ncc(-c2ccnc(Nc3ccnc(Cl)c3)n2)c(CC2CC2)n1
Population Apoptotic (%) [1]: 59% | Population Fragmented Nuclei (%) [1]: 14% | Population Healthy Nuclei (%) [1]: 25% | Population Hoechst High Intensity Objects (%) [1]: 16% | Population Membrane Permeable-Phenotype (%) [1]: 4% | Population Mitochondria Different-Phenotype (%) [1]: 90% | Population Mitotic Cells (%) [1]: 40% | Population Normal (%) [1]: 83% | Population Pyknosed Nuclei (%) [1]: 59% | Population Tubulin-Different-Phenotype (%) [1]: 75% | Total Cell Count [1]: 287 | Population Apoptotic (%) [2]: 17% | Population Fragmented Nuclei (%) [2]: 9% | Population Healthy Nuclei (%) [2]: 23% | Population Hoechst High Intensity Objects (%) [2]: 8% | Population Membrane Permeable-Phenotype (%) [2]: 13% | Population Mitochondria Different-Phenotype (%) [2]: 13% | Population Mitotic Cells (%) [2]: 82% | Population Normal (%) [2]: 91% | Population Pyknosed Nuclei (%) [2]: 67% | Population Tubulin-Different-Phenotype (%) [2]: 31% | Total Cell Count [2]: 133 | Population Apoptotic (%) [3]: 72% | Population Fragmented Nuclei (%) [3]: 11% | Population Healthy Nuclei (%) [3]: 5% | Population Hoechst High Intensity Objects (%) [3]: 23% | Population Membrane Permeable-Phenotype (%) [3]: 13% | Population Mitochondria Different-Phenotype (%) [3]: 93% | Population Mitotic Cells (%) [3]: 27% | Population Normal (%) [3]: 76% | Population Pyknosed Nuclei (%) [3]: 83% | Population Tubulin-Different-Phenotype (%) [3]: 86% | Total Cell Count [3]: 381 | Population Apoptotic (%) [4]: 52% | Population Fragmented Nuclei (%) [4]: 4% | Population Healthy Nuclei (%) [4]: 3% | Population Hoechst High Intensity Objects (%) [4]: 14% | Population Membrane Permeable-Phenotype (%) [4]: 28% | Population Mitochondria Different-Phenotype (%) [4]: 85% | Population Mitotic Cells (%) [4]: 47% | Population Normal (%) [4]: 85% | Population Pyknosed Nuclei (%) [4]: 91% | Population Tubulin-Different-Phenotype (%) [4]: 42% | Total Cell Count [4]: 213 | Population Apoptotic (%) [5]: 49% | Population Fragmented Nuclei (%) [5]: 12% | Population Healthy Nuclei (%) [5]: 28% | Population Hoechst High Intensity Objects (%) [5]: 15% | Population Membrane Permeable-Phenotype (%) [5]: 1% | Population Mitochondria Different-Phenotype (%) [5]: 82% | Population Mitotic Cells (%) [5]: 50% | Population Normal (%) [5]: 84% | Population Pyknosed Nuclei (%) [5]: 58% | Population Tubulin-Different-Phenotype (%) [5]: 89% | Total Cell Count [5]: 319 | Population Apoptotic (%) [6]: 27% | Population Fragmented Nuclei (%) [6]: 9% | Population Healthy Nuclei (%) [6]: 34% | Population Hoechst High Intensity Objects (%) [6]: 5% | Population Membrane Permeable-Phenotype (%) [6]: 6% | Population Mitochondria Different-Phenotype (%) [6]: 27% | Population Mitotic Cells (%) [6]: 72% | Population Normal (%) [6]: 94% | Population Pyknosed Nuclei (%) [6]: 56% | Population Tubulin-Different-Phenotype (%) [6]: 68% | Total Cell Count [6]: 145 | Population Apoptotic (%) [7]: 73% | Population Fragmented Nuclei (%) [7]: 15% | Population Healthy Nuclei (%) [7]: 3% | Population Hoechst High Intensity Objects (%) [7]: 23% | Population Membrane Permeable-Phenotype (%) [7]: 11% | Population Mitochondria Different-Phenotype (%) [7]: 100% | Population Mitotic Cells (%) [7]: 26% | Population Normal (%) [7]: 76% | Population Pyknosed Nuclei (%) [7]: 81% | Population Tubulin-Different-Phenotype (%) [7]: 100% | Total Cell Count [7]: 382 | Population Apoptotic (%) [8]: 64% | Population Fragmented Nuclei (%) [8]: 2% | Population Healthy Nuclei (%) [8]: 2% | Population Hoechst High Intensity Objects (%) [8]: 16% | Population Membrane Permeable-Phenotype (%) [8]: 40% | Population Mitochondria Different-Phenotype (%) [8]: 80% | Population Mitotic Cells (%) [8]: 35% | Population Normal (%) [8]: 83% | Population Pyknosed Nuclei (%) [8]: 94% | Population Tubulin-Different-Phenotype (%) [8]: 40% | Total Cell Count [8]: 208 | Population Apoptotic (%) [9]: 40% | Population Fragmented Nuclei (%) [9]: 22% | Population Healthy Nuclei (%) [9]: 29% | Population Hoechst High Intensity Objects (%) [9]: 17% | Population Membrane Permeable-Phenotype (%) [9]: 3% | Population Mitochondria Different-Phenotype (%) [9]: 62% | Population Mitotic Cells (%) [9]: 59% | Population Normal (%) [9]: 82% | Population Pyknosed Nuclei (%) [9]: 47% | Population Tubulin-Different-Phenotype (%) [9]: 68% | Total Cell Count [9]: 360 | Population Apoptotic (%) [10]: 25% | Population Fragmented Nuclei (%) [10]: 5% | Population Healthy Nuclei (%) [10]: 68% | Population Hoechst High Intensity Objects (%) [10]: 5% | Population Membrane Permeable-Phenotype (%) [10]: 10% | Population Mitochondria Different-Phenotype (%) [10]: 10% | Population Mitotic Cells (%) [10]: 75% | Population Normal (%) [10]: 94% | Population Pyknosed Nuclei (%) [10]: 26% | Population Tubulin-Different-Phenotype (%) [10]: 57% | Total Cell Count [10]: 209 | Population Apoptotic (%) [11]: 72% | Population Fragmented Nuclei (%) [11]: 22% | Population Healthy Nuclei (%) [11]: 1% | Population Hoechst High Intensity Objects (%) [11]: 28% | Population Membrane Permeable-Phenotype (%) [11]: 25% | Population Mitochondria Different-Phenotype (%) [11]: 100% | Population Mitotic Cells (%) [11]: 27% | Population Normal (%) [11]: 71% | Population Pyknosed Nuclei (%) [11]: 76% | Population Tubulin-Different-Phenotype (%) [11]: 100% | Total Cell Count [11]: 373 | Population Apoptotic (%) [12]: 63% | Population Fragmented Nuclei (%) [12]: 6% | Population Healthy Nuclei (%) [12]: 3% | Population Hoechst High Intensity Objects (%) [12]: 16% | Population Membrane Permeable-Phenotype (%) [12]: 0% | Population Mitochondria Different-Phenotype (%) [12]: 71% | Population Mitotic Cells (%) [12]: 36% | Population Normal (%) [12]: 83% | Population Pyknosed Nuclei (%) [12]: 89% | Population Tubulin-Different-Phenotype (%) [12]: 71% | Total Cell Count [12]: 212
